Measurements reported in ChEMBL document CHEMBL1129512, “Studies on the mechanism of phosphatidylinositol 3-kinase inhibition by wortmannin and related analogs” (J Med Chem, 1996).
pIC50: −log10 of the molar value.

Experiments:
[1] = In vitro inhibitory activity against Phosphatidylinositol 3-Kinase
In short: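 Purified PI 3-kinase from bovine brain was used as the enzyme source. Results are reported as IC50 values.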

[2] = tested on: Mus musculus; assay: In vivo inhibition of tumor growth in C3H Mammary model was evaluated at dose 16 mg/kg peroral administration; format: functional; conditions: route oral
In short: (§1)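 Murine tumours were serially passaged as tumour fragments, implanted s.c. by trochar in the axillary region. Daily oral dosing began 1 day after implant, as a suspension in 2.5% emulphor EL-620 in 0.9% NaCl. There were 10 randomized mice per group. Tumours were measured by caliper the day after the last dose, with weight = length × width² × 0.5. Inhibition was 100 × (1 − mean treated/mean control weight). A group was toxic if lethality was >25%.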

[3] = tested on: Mus musculus; assay: In vivo inhibition of tumor growth in C3H Mammary model was evaluated at dose 2.0 mg/kg peroral administration; format: functional; conditions: route oral
In short: (§2)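 Murine C3H mammary tumour fragments were implanted subcutaneously by trochar in the axillary region, in groups of 10 randomized mice. Oral dosing started 1 day after implant, daily ×10, as a suspension in 2.5% emulphor EL-620 in 0.9% NaCl (water for one analog). Tumour weight, calculated as length×width²×0.5 from calipers, was measured the day after the last dose. Percent inhibition was calculated versus controls. Groups with >25% lethality were scored toxic.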

[4] = tested on: Mus musculus; assay: In vivo inhibition of tumor growth in C3H Mammary model was evaluated at dose 4.0 mg/kg peroral administration; format: functional; conditions: route oral; in short: as §2
[5] = tested on: Mus musculus; assay: In vivo inhibition of tumor growth in C3H Mammary model was evaluated at dose 8.0 mg/kg peroral administration; range is 60-79%; format: functional; conditions: route oral; in short: as §1

pIC50 [1]	SMILES	other results
< 6.30	C/N=C/C1=C(O)O[C@H](COC)[C@@]2(C)C1=C(O)C(=O)C1=C2[C@H](OC(C)=O)C[C@]2(C)C(=O)CC[C@@H]12	–
< 6.30	COC[C@H]1OC(O)=C(C=N)C2=C(O)C(=O)C3=C([C@H](OC(C)=O)C[C@]4(C)C(=O)CC[C@@H]34)[C@]21C	–
7.28	CCCCS/C=C1\C(=O)O[C@H](COC)[C@@]2(C)C1=C(O)C(=O)C1=C2[C@H](OC(C)=O)C[C@]2(C)C(=O)CC[C@@H]12	–

Second part, the molecule before the results:

SMILES	pIC50 [1]	other results
COC[C@H]1OC(=O)c2coc3c2[C@@]1(C)C1=C(C3=O)[C@@H]2C[C@@H](OC(C)=O)C(=O)[C@@]2(C)C[C@H]1OC(C)=O	6.51	–
COC[C@H]1OC(=O)c2coc3c2[C@@]1(C)C1=C(C3=O)[C@@H]2C[C@@H](Br)C(=O)[C@@]2(C)C[C@H]1OC(C)=O	7.11	–
COC[C@H]1OC(=O)c2coc3c2[C@@]1(C)C1=C(C3=O)[C@@H]2C[C@@H](O)C(=O)[C@@]2(C)C[C@H]1OC(C)=O	6.82	–
COC(=O)c1coc2c(O)c3c(c(C)c12)C=C[C@]1(C)C(=O)CC[C@@H]31	5.34	inhibition in vivo at 16 mg/kg [2]: < 60%
COC[C@H]1OC(=O)c2coc3c2[C@@]1(C)C1=C(C3=O)[C@@H]2CCC(=O)[C@@]2(C)CC1	7.77	inhibition in vivo at 2 mg/kg [3]: < 60%; inhibition in vivo at 4 mg/kg [4]: > 25%
COC[C@H]1OC(=O)c2coc3c2[C@@]1(C)C1=CC[C@]2(C)C(=O)CC[C@H]2C1C3=O (some centres undefined)	7.27	inhibition in vivo at 16 mg/kg [2]: > 25%; inhibition in vivo at 8 mg/kg [5]: 79%
